Most compounds without a hit are left out; they make up all but 2.1% or so of the library.
MC4R antag cAMP – human MC4R antagonism in cAMP assay | MC4R-expressing cells, MTII-stimulated cAMP, LANCE TR-FRET | inhibition, % at 6.5 µM | 360,000 compounds, 0.48% hits | AID 540295;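 active = inhibition above its plate's cutoff, the mean of tested wells on that plate plus 3 SD, cut at about 29% in these data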;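 note: 0% = Melanotan II alone and 100% = Melanotan II plus saturating MCL0020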
Target sequence (P32245 whole entry, looked up): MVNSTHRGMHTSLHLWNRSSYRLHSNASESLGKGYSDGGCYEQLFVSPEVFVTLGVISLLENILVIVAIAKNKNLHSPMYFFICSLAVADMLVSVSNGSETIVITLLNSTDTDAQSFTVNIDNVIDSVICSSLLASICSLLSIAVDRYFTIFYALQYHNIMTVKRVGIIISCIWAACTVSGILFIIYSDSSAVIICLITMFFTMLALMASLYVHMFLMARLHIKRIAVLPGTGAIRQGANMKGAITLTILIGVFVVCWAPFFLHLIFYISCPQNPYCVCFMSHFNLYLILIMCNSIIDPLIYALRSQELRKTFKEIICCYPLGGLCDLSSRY
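Assay system: human MC4R-expressing U2OS cells; reagent: Melanotan II stimulation of cells; dosing: 6.5 µM single dose; timing: compound 30 min, challenge 1 h, detection 1 h; signal: TR-FRET cAMP assay; replicates: one well per compound, no replicates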
MC4R ag barr – human MC4R agonism via beta-arrestin; activation, % at 8.9 µM; U2OS MC4R beta-arrestin complementation, luminescence; percent of melanotan II response, DMSO zero; AID 540308; P32245; 360,000 compounds, 0.98% hits;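 active = activation above a per-plate cutoff, the mean activation of sample wells on that plate plus 3 SD, cut at about 8% in these data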
F508del corr – CFTR F508del correction in bronchial cells; CFBE cells, YFP halide quenching; stimulated with forskolin plus potentiator P3; % fluorescence drop versus neutral controls; activity (quench increase), % at 7.58 µM; 350,000 compounds, 0.36% hits; AID 720511;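 active = mean added fluorescence quench of at least 8% versus neutral control, with both replicates also reaching 8%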;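 note: cells transiently co-express mutant CFTR-F508del with the halide-sensitive YFP; corrector assay measuring rescue of mutant channel to the surface after 24 h compound exposure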
SMARCA2 activ – activators of SMARCA2 function; activation, % at 9.1 µM; MG213 cells, MMTV-luciferase reporter, dexamethasone, overnight; 370,000 compounds, 1% hits; in the data active = activation above about 7.8%;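 note: 0% = vehicle wells and 100% = reference activator wells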
SMARCA2 act conf – confirmation of SMARCA2 (BRM) function activators; AID 652260; shares compounds with SMARCA2 activ; MG213 cells, MMTV-luciferase with dexamethasone, luminescence, overnight; MG213 cells expressing E1A, Rb sequestered; DMSO wells 0%, reference activator 100%; 3,500 compounds, 30% hits; activation, % at 9.1 µM;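 active = activation above its plate's cutoff, the mean activation of tested wells plus 3 SD, cut at about 7.9% in these data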
GAL4-VP16 Luc – activates GAL4-VP16 luciferase, flagging SMARCA2 activator hits; shares compounds with SMARCA2 activ; HEK293 GAL4-VP16 pG5luc reporter, luciferase luminescence; scaled: DMSO wells 0%, SAHA wells 100%; activation, % at 9.1 µM; 3,500 compounds, 41% hits; AID 686939;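 active = activation above the solvent-only control well mean plus 3 SD, averaged across control plates, cut at about 5.2% in these data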
The depositor's hits bear a star; x = not tested or not shown.

SMILES | MC4R antag cAMP | MC4R ag barr | F508del corr | SMARCA2 activ | SMARCA2 act conf | GAL4-VP16 Luc
c1cncc(-c2nc3cc4ccccc4cc3[nH]2)c1 | -10 | -1 | -1 | 8.4* | 13* | 17*
c1ccc2oc(-c3ccc4nc[nH]c4c3)nc2c1 | -1 | 1 | x | 9.6* | 10* | 14*
CC(=O)N1CC(=O)N2[C@@H](CO)[C@@H](c3ccc(C#Cc4cccnc4)cc3)[C@@H]2C1 | x | x | -2 | x | x | x
COc1ccc(NC(=O)N(C)C[C@@H]2OCCCC[C@H](C)Oc3ccc(NS(=O)(=O)c4ccc(Cl)cc4)cc3C(=O)N([C@H](C)CO)C[C@@H]2C)cc1 | x | x | -2 | x | x | x
CC(=O)c1cccc(N/C=C\C(=O)c2ccc(C)cc2)c1 | 1 | 1 | x | 10* | 9.6* | 9.8*
Cc1nnc2sc(SCc3ccc(Cl)cc3)nn2c1=O | 0 | -4 | x | -3 | x | x
COc1ccccc1-c1cn[nH]c1-c1ccc(OCc2ccccc2)cc1O | 3 | 8 | -6 | -3 | x | x
C[C@H]1CN([C@@H](C)CO)C(=O)Cc2cc(NS(=O)(=O)c3ccccc3)ccc2O[C@@H]1CN(C)Cc1ccc2c(c1)OCO2 | x | x | 6 | x | x | x
O=C(Nc1ccc(Br)cn1)c1ccc2ccccc2c1 | -7 | 3 | 4 | 9.3* | 12* | 14*
O=C(N/N=C/C1CC2CCC1C2)c1ccc2c(c1)OCO2 (configuration not stated) | 8 | 2 | x | 8.2* | -1 | -1
CCOc1ccc(NC(=NCc2ccc3c(c2)OCO3)SC2CC(=O)N(c3ccc(OCC)cc3)C2=O)cc1 (configuration not stated) | 3 | 3 | x | -7 | x | x
COc1ccc(NC(=O)Nc2ccc3c(c2)C(=O)N([C@@H](C)CO)C[C@@H](C)[C@@H](CN(C)C(=O)C2CCCCC2)OCCCC[C@@H](C)O3)cc1 | x | x | -1 | x | x | x
O=C(CSc1nnc(NC(=O)c2ccccc2)s1)NCC1CCCO1 (configuration not stated) | 11 | -1 | 0 | 9.4* | 2 | 6.5*
Cc1[nH]n(-c2ccccc2)c(=O)c1/C=N/O | 4 | -2 | -2 | -1 | x | x
C[C@@H]1CCCCO[C@H](CN(C)C(=O)CCCN(C)C)[C@H](C)CN([C@H](C)CO)C(=O)c2cc(NC(=O)Nc3cccc4ccccc34)ccc2O1 | x | x | -2 | x | x | x
COc1c(C(=O)Nc2nccs2)ccc2ccccc12 | 7 | -1 | -5 | 10* | 10* | 11*
CN1CCC(=NNC(=O)C(=O)Nc2ccccc2)CC1 | -1 | -1 | x | 8.2* | 6 | 2
C[C@H]1CN([C@@H](C)CO)C(=O)CCCn2cc(nn2)CO[C@H]1CN(C)C(=O)CCCN(C)C | x | x | -2 | x | x | x
CO[C@H]1CN(C)C(=O)c2cc(NC(=O)C3CC3)ccc2OC[C@H](C)N(Cc2ccc(F)cc2)C[C@@H]1C | x | x | -1 | x | x | x
Cc1[nH]c2ccccc2c1/C=N/NC(=O)c1ccccc1 | 1 | -2 | 2 | -2 | x | x
COc1cc2c(cc1OC)-c1cc(Nc3ccccc3Br)nc(=O)n1CC2 | -20 | -1 | 4 | 13* | 8.6* | 16*
C[C@@H]1CN([C@H](C)CO)C(=O)c2cc(NC(=O)Cc3cn(C)c4ccccc34)ccc2O[C@@H]1CN(C)Cc1ccc(Oc2ccccc2)cc1 | x | x | 3 | x | x | x
O=C(CNC(=O)c1ccccc1F)OCc1nc2ccccc2s1 | 15 | 0 | -1 | 6 | x | x
Cc1ccc(C(=O)OCC(=O)N2C(C)CCCC2C)cc1S(=O)(=O)N1CCOCC1 (configuration not stated) | 1 | -1 | 1 | -3 | x | x
COCC#Cc1ccc2c(c1)O[C@H](CN(C)CC1CCCCC1)[C@H](C)CN([C@H](C)CO)S2(=O)=O | x | x | 2 | x | x | x
SMILES | MC4R antag cAMP | MC4R ag barr | F508del corr | SMARCA2 activ | SMARCA2 act conf | GAL4-VP16 Luc
O=C(C[C@@H]1CC[C@@H](NC(=O)Nc2ccccc2)[C@@H](CO)O1)NCc1cccc(F)c1 | x | x | 0 | x | x | x
COCCN(CC(=O)Nc1cccc(C)c1C)C(=O)c1ccc2ccccc2n1 | -5 | -1 | -3 | 9.0* | 6 | 2
O=C(C[C@H]1C=C[C@@H](NC(=O)C2CCOCC2)[C@@H](CO)O1)NCc1ccncc1 | x | x | 1 | x | x | x
CCN(CC)CCOc1nc(C)nc2c1oc1ccccc12 | 8 | 1 | x | 8.5* | 2 | 1
C[C@@H]1CN([C@@H](C)CO)C(=O)c2cc(NC(=O)Nc3ccc4c(c3)OCO4)ccc2O[C@H]1CN(C)C | x | x | -1 | x | x | x
COc1ccc2c3c(n(C)c2c1)[C@H](CO)N(S(C)(=O)=O)CC31CCN(CC2CC2)CC1 | x | x | -2 | x | x | x
CO[C@H]1CN(C)C(=O)c2cc(NC(=O)NC3CCCCC3)ccc2OC[C@H](C)N(C(C)=O)C[C@@H]1C | x | x | -1 | x | x | x
NC(=Nc1ccccc1)NC(=O)c1nc(Cl)c(N)nc1N | -2 | 0 | 1 | 9.2* | 27* | 11*
CO[C@@H]1CN(C)C(=O)c2cc(NS(=O)(=O)c3ccccc3)ccc2OC[C@H](C)N(Cc2nccs2)C[C@H]1C | x | x | 1 | x | x | x
Cc1ccccc1NC(=O)c1ccc([N+](=O)[O-])o1 | -2 | -1 | x | 11* | 11* | 4
COCCN1CCN(C(=O)c2cc(COc3ccc(Cl)cc3OC)on2)CC1 | 6 | 2 | -3 | 8.3* | 14* | 9.7*
O=C(C[C@H]1CC[C@@H](NS(=O)(=O)c2ccc(F)cc2)[C@H](CO)O1)NCCN1CCCCC1 | x | x | -1 | x | x | x
Cc1noc(C)c1S(=O)(=O)Nc1ccc2c(c1)CC(=O)N([C@H](C)CO)C[C@H](C)[C@H](CN(C)S(=O)(=O)c1c(C)noc1C)O2 | x | x | 0 | x | x | x
Cc1nnc(SCc2nc3ccccc3s2)n1N | -1 | 0 | 1 | 8.5* | 8.2* | 5
COc1cccc(N2CCN(C(=O)CCn3nnc4ccccc43)CC2)c1 | x | x | x | 9.4* | 7 | 1
CO[C@H]1CN(C)C(=O)c2cc(NC(=O)C3CCCC3)ccc2OC[C@H](C)N(C(=O)CC2CC2)C[C@H]1C | x | x | 3 | x | x | x
Cc1ccc(NC(=O)c2ccc(OC(=O)C(C)Oc3ccc(Cl)cc3C)cc2)cc1 (configuration not stated) | 4 | -1 | x | 11* | 8.0* | 1
COc1ccc(-c2cc(C#N)nc(Cl)n2)cc1 | -26 | -4 | 0 | 21* | 41* | 2
COc1ccc(-n2nc3c(N4CCC(C(=O)NCc5cccc(C)c5)CC4)nnc(C)c3c2C)cc1 | 7 | 7 | -5 | 14* | 17* | 1

Screening results as filed in PubChem BioAssay.
